{
  "source": "ChEMBL document CHEMBL1123109",
  "about": "“Alkyl esters of 3-adenin-9-yl-2-hydroxypropanoic acid: a new class of broad-spectrum antiviral agents” (1985)",
  "type_in_all_cases": "functional",
  "key": {"[1]": {"tested_on": "Vesicular stomatitis virus", "assay": "Inhibition of Vesicular stomatitis virus induced cytopathicity in HeLa cells.", "in_short": "(§1)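 Vesicular stomatitis virus was inoculated at 100 CCID50 (100× the dose infecting 50% of cells) in each cell type: human embryonic skin-muscle fibroblasts, LR-strain trisomy-21 fibroblasts, HEp-2, CV-1, BS-C-1, Balb/3T3, RK13, human kidney, HeLa and Vero. CPE was read at 1–2 days in every cell type, once complete in untreated infected controls. The MIC is the concentration giving a 50% reduction in cytopathogenicity.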"}, "[2]": {"tested_on": "HeLa", "assay": "Cytotoxic concentration against HeLa cells.", "conditions": "Homo sapiens", "in_short": "(§2)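 Uninfected cells were incubated with compound for the same duration as the matching antiviral assay. The minimum cytotoxic concentration is the lowest one causing a microscopically detectable change in normal cell morphology.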"}, "[3]": {"tested_on": "Measles morbillivirus", "assay": "Inhibition of Measles virus induced cytopathicity in vero cells."}, "[4]": {"tested_on": "Sindbis virus", "assay": "Inhibition of Sindbis virus induced cytopathicity in vero cells."}, "[5]": {"tested_on": "HK", "assay": "Minimum inhibitory concentration which is required to reduce virus-induced cytopathogenicity by 50% against Vesicular stomatitis virus in human kidney", "in_short": "as §1"}, "[6]": {"tested_on": "Vesicular stomatitis virus", "assay": "Inhibition of Vesicular stomatitis virus induced cytopathicity in PRK cells."}, "[7]": {"tested_on": "Vero", "assay": "Cytotoxic concentration against Vero cells.", "conditions": "Chlorocebus sabaeus", "in_short": "as §2"}, "[8]": {"tested_on": "Poliovirus 1", "assay": "Inhibition of polio virus 1 induced cytopathicity in HeLa cells.", "conditions": "Enterovirus C"}, "[9]": {"tested_on": "Vesicular stomatitis virus", "assay": "Inhibition of Vesicular stomatitis virus induced cytopathicity in RK13 cells.", "in_short": "as §1"}, "[10]": {"tested_on": "Human alphaherpesvirus 1", "assay": "Inhibition of HSV-1 induced cytopathicity in PRK cells."}, "[11]": {"tested_on": "Vesicular stomatitis virus", "assay": "Inhibition of Vesicular stomatitis virus induced cytopathicity in E6SM cells.", "in_short": "as §1"}, "[12]": {"tested_on": "Vesicular stomatitis virus", "assay": "Inhibition of Vesicular stomatitis virus induced cytopathicity in BS-C-1 cells.", "in_short": "as §1"}, "[13]": {"tested_on": "Vesicular stomatitis virus", "assay": "Inhibition of Vesicular stomatitis virus induced cytopathicity in BALB/3T3 cells.", "conditions": "in Mus musculus", "in_short": "as §1"}, "[14]": {"tested_on": "Vesicular stomatitis virus", "assay": "Inhibition of Vesicular stomatitis virus induced cytopathicity in CV-1 cells.", "in_short": "as §1"}, "[15]": {"tested_on": "PRK", "assay": "Cytotoxic concentration against PRK cells.", "conditions": "Oryctolagus cuniculus", "in_short": "as §2"}, "[16]": {"tested_on": "Vesicular stomatitis virus", "assay": "Inhibition of Vesicular stomatitis virus induced cytopathicity in T-21 cells.", "in_short": "as §1"}, "[17]": {"tested_on": "Vesicular stomatitis virus", "assay": "Inhibition of Vesicular stomatitis virus induced cytopathicity in HEp-2 cells.", "in_short": "as §1"}, "[18]": {"tested_on": "Mammalian orthoreovirus 1", "assay": "Inhibition of Reo virus-1 induced cytopathicity in vero cells."}, "[19]": {"tested_on": "Coxsackievirus B4", "assay": "Inhibition of Coxsackie B4 virus induced cytopathicity in HeLa cells.", "conditions": "Enterovirus B"}, "[20]": {"tested_on": "Human respirovirus 3", "assay": "Inhibition of parainfluenza virus-3 induced cytopathicity in vero cells."}, "[21]": {"tested_on": "Vaccinia virus", "assay": "Inhibition of Vaccinia virus induced cytopathicity in PRK cells.", "conditions": "Orthopoxvirus vaccinia"}, "[22]": {"tested_on": "Vesicular stomatitis virus", "assay": "Inhibition of Vesicular stomatitis virus induced cytopathicity in Vero cells.", "in_short": "as §1"}, "[23]": {"species_on_record": "Oryctolagus cuniculus", "assay": "Inhibitory effects on DNA, RNA, and Protein synthesis in rabbit kidney cells was evaluated for incorporation of [4,5-3H]leucine", "conditions": "read-out: ID50 (the source's name)"}, "[24]": {"species_on_record": "Oryctolagus cuniculus", "assay": "Inhibitory effects on DNA, RNA, and Protein synthesis in rabbit kidney cells was evaluated for incorporation of [5-3H]-Urd", "conditions": "read-out: ID50 (the source's name)"}, "[25]": {"tested_on": "HK", "assay": "Minimum inhibitory concentration which is required to reduce virus-induced cytopathogenicity by 50% against Vesicular stomatitis virus in human kidney (HK) cells", "in_short": "as §1"}, "[26]": {"species_on_record": "Oryctolagus cuniculus", "assay": "Inhibitory effects on DNA, RNA, and Protein synthesis in rabbit kidney cells was evaluated for incorporation of [methyl-3H]dThd]", "conditions": "read-out: ID50 (the source's name)"}, "[27]": {"tested_on": "HK", "assay": "Minimum inhibitory concentration which is required to reduce virus-induced cytopathogenicity by 50% against Vesicular stomatitis virus in human kidney,", "in_short": "as §1"}},
  "data": [
    {"smiles": "CCCCCCCCOC(=O)C(O)Cn1cnc2c(N)ncnc21", "note": "(stereo not given)", "values": [
      {"measurement": "MIC", "setting": "[1]", "value": 1, "unit": "µg/mL"},
      {"measurement": "MCC", "setting": "[2]", "value": 100, "unit": "µg/mL"},
      {"measurement": "MIC", "setting": "[3]", "value": 70, "unit": "µg/mL"},
      {"measurement": "MIC", "setting": "[4]", "value": 30, "unit": "µg/mL"},
      {"measurement": "MIC", "setting": "[5]", "value": 15, "unit": "µg/mL"},
      {"measurement": "MIC", "setting": "[6]", "value": 7, "unit": "µg/mL"},
      {"measurement": "MCC", "setting": "[7]", "value": 200, "unit": "µg/mL"},
      {"measurement": "MIC", "setting": "[8]", "value": "> 100", "unit": "µg/mL"},
      {"measurement": "MIC", "setting": "[9]", "value": 30, "unit": "µg/mL"},
      {"measurement": "MIC", "setting": "[10]", "value": "> 100", "unit": "µg/mL"},
      {"measurement": "MIC", "setting": "[11]", "value": 7, "unit": "µg/mL"},
      {"measurement": "MIC", "setting": "[12]", "value": "> 100", "unit": "µg/mL"},
      {"measurement": "MIC", "setting": "[13]", "value": 100, "unit": "µg/mL"},
      {"measurement": "MIC", "setting": "[14]", "value": "> 100", "unit": "µg/mL"},
      {"measurement": "MCC", "setting": "[15]", "value": 100, "unit": "µg/mL"},
      {"measurement": "MIC", "setting": "[16]", "value": 0.5, "unit": "µg/mL"},
      {"measurement": "MIC", "setting": "[17]", "value": 2, "unit": "µg/mL"},
      {"measurement": "MIC", "setting": "[18]", "value": 7, "unit": "µg/mL"},
      {"measurement": "MIC", "setting": "[19]", "value": "> 100", "unit": "µg/mL"},
      {"measurement": "MIC", "setting": "[20]", "value": 15, "unit": "µg/mL"},
      {"measurement": "MIC", "setting": "[21]", "value": 7, "unit": "µg/mL"},
      {"measurement": "MIC", "setting": "[22]", "value": 100, "unit": "µg/mL"}
    ]},
    {"smiles": "COC(=O)C(O)Cn1cnc2c(N)ncnc21", "note": "(stereo not given)", "values": [
      {"measurement": "MIC", "setting": "[1]", "value": 70, "unit": "µg/mL"},
      {"measurement": "IC50", "setting": "[23]", "value": "> 400", "unit": "µg/mL"},
      {"measurement": "MCC", "setting": "[2]", "value": "> 400", "unit": "µg/mL"},
      {"measurement": "MIC", "setting": "[3]", "value": 40, "unit": "µg/mL"},
      {"measurement": "IC50", "setting": "[24]", "value": 350, "unit": "µg/mL"},
      {"measurement": "MIC", "setting": "[25]", "value": "> 400", "unit": "µg/mL"},
      {"measurement": "MIC", "setting": "[4]", "value": "> 400", "unit": "µg/mL"},
      {"measurement": "MIC", "setting": "[6]", "value": 3, "unit": "µg/mL"},
      {"measurement": "MCC", "setting": "[7]", "value": "> 400", "unit": "µg/mL"},
      {"measurement": "MIC", "setting": "[8]", "value": "> 400", "unit": "µg/mL"},
      {"measurement": "MIC", "setting": "[9]", "value": 1, "unit": "µg/mL"},
      {"measurement": "MIC", "setting": "[10]", "value": "> 400", "unit": "µg/mL"},
      {"measurement": "MIC", "setting": "[11]", "value": 30, "unit": "µg/mL"},
      {"measurement": "MIC", "setting": "[12]", "value": 150, "unit": "µg/mL"},
      {"measurement": "MIC", "setting": "[13]", "value": 300, "unit": "µg/mL"},
      {"measurement": "IC50", "setting": "[26]", "value": "> 400", "unit": "µg/mL"},
      {"measurement": "MCC", "setting": "[15]", "value": "> 400", "unit": "µg/mL"},
      {"measurement": "MIC", "setting": "[17]", "value": 3, "unit": "µg/mL"},
      {"measurement": "MIC", "setting": "[18]", "value": 200, "unit": "µg/mL"},
      {"measurement": "MIC", "setting": "[19]", "value": "> 400", "unit": "µg/mL"},
      {"measurement": "MIC", "setting": "[20]", "value": 20, "unit": "µg/mL"},
      {"measurement": "MIC", "setting": "[21]", "value": 7, "unit": "µg/mL"},
      {"measurement": "MIC", "setting": "[22]", "value": "> 400", "unit": "µg/mL"}
    ]},
    {"smiles": "Nc1ncnc2c1ncn2C[C@H](O)CO", "note": "[(S)-DHPA]", "values": [
      {"measurement": "MIC", "setting": "[1]", "value": 30, "unit": "µg/mL"},
      {"measurement": "IC50", "setting": "[23]", "value": "> 400", "unit": "µg/mL"},
      {"measurement": "MCC", "setting": "[2]", "value": "> 400", "unit": "µg/mL"},
      {"measurement": "MIC", "setting": "[3]", "value": 30, "unit": "µg/mL"},
      {"measurement": "IC50", "setting": "[24]", "value": "> 400", "unit": "µg/mL"},
      {"measurement": "MIC", "setting": "[4]", "value": "> 400", "unit": "µg/mL"},
      {"measurement": "MIC", "setting": "[6]", "value": 15, "unit": "µg/mL"},
      {"measurement": "MCC", "setting": "[7]", "value": "> 400", "unit": "µg/mL"},
      {"measurement": "MIC", "setting": "[8]", "value": "> 400", "unit": "µg/mL"},
      {"measurement": "MIC", "setting": "[9]", "value": 150, "unit": "µg/mL"},
      {"measurement": "MIC", "setting": "[10]", "value": "> 400", "unit": "µg/mL"},
      {"measurement": "MIC", "setting": "[11]", "value": 15, "unit": "µg/mL"},
      {"measurement": "MIC", "setting": "[27]", "value": 50, "unit": "µg/mL"},
      {"measurement": "MIC", "setting": "[12]", "value": "> 400", "unit": "µg/mL"},
      {"measurement": "MIC", "setting": "[13]", "value": "> 400", "unit": "µg/mL"},
      {"measurement": "IC50", "setting": "[26]", "value": "> 326", "unit": "µg/mL"},
      {"measurement": "MIC", "setting": "[14]", "value": "> 400", "unit": "µg/mL"},
      {"measurement": "MCC", "setting": "[15]", "value": "> 400", "unit": "µg/mL"},
      {"measurement": "MIC", "setting": "[16]", "value": 20, "unit": "µg/mL"},
      {"measurement": "MIC", "setting": "[17]", "value": 4, "unit": "µg/mL"},
      {"measurement": "MIC", "setting": "[18]", "value": 200, "unit": "µg/mL"},
      {"measurement": "MIC", "setting": "[19]", "value": "> 400", "unit": "µg/mL"},
      {"measurement": "MIC", "setting": "[20]", "value": 20, "unit": "µg/mL"},
      {"measurement": "MIC", "setting": "[21]", "value": 30, "unit": "µg/mL"},
      {"measurement": "MIC", "setting": "[22]", "value": 200, "unit": "µg/mL"}
    ]}
  ]
}
